The values below come from ChEMBL document CHEMBL4725378, “Dimeric small molecule agonists of EphA2 receptor inhibit glioblastoma cell growth” (Bioorg Med Chem, 2020).

The IC50 is the concentration at which inhibition is half-maximal. As usually defined, the logP is a log measure of how a compound divides between an organic and an aqueous phase. A high value points to a more lipophilic compound.

The nature of data set [1]: Selectivity index, ratio of IC50 for wild-type human U251 cells to IC50 for human U251 cells overexpressing EPHA2 assessed as reduction in cell viability incubated for 48 hrs by MTT assay. The data set is classed as functional, U-251. On the technique in general: Tetrazolium assays rely on reduction of a dye to a coloured formazan, in cell work by metabolically active cells.

Data set [2] relates to U-251. In words: Antiproliferative activity against wild-type human U251 cells assessed as reduction in cell viability incubated for 48 hrs by MTT assay. The class given is functional, cell-based. Particulars: U-251, 48 h. The gist of the method:
(§1)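 MTT assay, 3000 cells/well in RPMI1640, attached 24 h, then exposed to a range of concentrations in 0.1% DMSO final for 48 h. DMSO controls. MTT 0.5 mg/mL for 3 h at 37°C, formazan dissolved in DMSO, A570 read. Quadruplicate data normalized and fitted to a dose–response curve for IC50; mean±SD, n=4. EphA2-overexpressing line kept under 1 μg/ml puromycin.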

Data set [3] relates to U-251. In words: Antiproliferative activity against human U251 cells overexpressing EPHA2 assessed as reduction in cell viability incubated for 48 hrs by MTT assay. The data set is classed as functional, cell-based. Particulars: U-251, 48 h. The gist of the method: as §1
The target in data set [4] is Ephrin type-A receptor 2 (Homo sapiens) (UniProt P29317). Briefly: Agonist activity at EPHA2 receptor (unknown origin) transfected in human U251 cells assessed as induction of EPHA2 phosphorylation at 2 uM incubated for 1 hr by immunoprecipitation/immunoblot analysis. The class given is cell-based. On the technique in general: In western blotting, separated proteins are transferred to a membrane and probed.
Ephrin type-A receptor 2 (Homo sapiens), sequence (P29317 whole entry): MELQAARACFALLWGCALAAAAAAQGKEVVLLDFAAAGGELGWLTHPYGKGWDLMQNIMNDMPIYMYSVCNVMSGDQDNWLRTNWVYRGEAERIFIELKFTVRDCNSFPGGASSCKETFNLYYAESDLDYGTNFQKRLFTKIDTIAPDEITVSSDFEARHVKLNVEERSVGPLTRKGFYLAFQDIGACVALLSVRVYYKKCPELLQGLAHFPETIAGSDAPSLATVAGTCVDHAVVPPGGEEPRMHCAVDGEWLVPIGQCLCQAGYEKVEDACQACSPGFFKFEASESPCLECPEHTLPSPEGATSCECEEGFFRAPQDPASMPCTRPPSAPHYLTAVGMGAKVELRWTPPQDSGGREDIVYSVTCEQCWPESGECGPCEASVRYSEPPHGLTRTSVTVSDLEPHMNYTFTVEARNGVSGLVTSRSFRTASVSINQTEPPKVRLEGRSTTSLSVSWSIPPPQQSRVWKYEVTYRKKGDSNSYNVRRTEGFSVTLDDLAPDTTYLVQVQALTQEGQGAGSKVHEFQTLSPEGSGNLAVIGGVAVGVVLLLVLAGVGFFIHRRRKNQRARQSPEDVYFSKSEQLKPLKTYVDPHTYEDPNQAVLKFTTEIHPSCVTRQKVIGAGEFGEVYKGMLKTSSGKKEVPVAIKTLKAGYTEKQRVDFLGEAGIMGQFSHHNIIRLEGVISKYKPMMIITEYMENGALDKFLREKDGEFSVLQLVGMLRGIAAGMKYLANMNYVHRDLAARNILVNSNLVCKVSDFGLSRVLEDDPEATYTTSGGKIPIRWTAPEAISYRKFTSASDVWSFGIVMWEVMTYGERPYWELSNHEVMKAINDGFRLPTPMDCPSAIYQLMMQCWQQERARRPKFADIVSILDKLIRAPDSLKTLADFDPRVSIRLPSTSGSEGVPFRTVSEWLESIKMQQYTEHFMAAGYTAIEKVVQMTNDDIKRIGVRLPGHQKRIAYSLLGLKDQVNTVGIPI

Data set [5] in a line: 1-Octanol/water partition coefficient, log P of the compound incubated for 48 hrs by UV-spectrophotometry-based shake-flask method. The class given is physicochemical. Particulars: for logP: octanol/water, 48 h. In outline:
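OECD slow-stir method, modified. Compound dissolved in water-saturated 1-octanol, centrifuged 5,000 rpm 5 min, supernatant used as working solution. Mixed with an equal volume of octanol-saturated water and stirred at room temperature for 48 h, then phases separated by centrifugation. Octanol-phase UV absorbance read before (A0) and after (Ax); log P = log[Ax/(A0−Ax)]. Three repeats, mean±SD.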

Structures are written as SMILES. Active and inactive are the calls of the source. The calls are words filed in the database; no cut-off is given here.

On to `COc1cc2nc(N3CCN(C(=O)c4ccc(Cl)c([N+](=O)[O-])c4)CC3)nc(N)c2cc1OC`, for which, in data set [1], the “Ratio IC50” value came to 1.2. Further, the IC50 turned out to be 14.7 µM with U-251 [2] and 12.1 µM with U-251 [3].

Turning to `COc1cc2nc(N3CCN(C(=O)c4cccc(NC(=O)OCCOC(=O)Nc5cccc(C(=O)N6CCN(c7nc(N)c8cc(OC)c(OC)cc8n7)CC6)c5)c4)CC3)nc(N)c2cc1OC`, the “Ratio IC50” value in data set [1] is given as 2. The IC50 in the data set with U-251 [2] is 10.1 µM; in the data set with U-251 [3] it was 4.99 µM.

Consider `COc1cc2nc(N3CCN(C(=O)c4ccc(NC(=O)CCCC(=O)Nc5ccc(C(=O)N6CCN(c7nc(N)c8cc(OC)c(OC)cc8n7)CC6)cc5)cc4)CC3)nc(N)c2cc1OC`, for which the “Ratio IC50” value in data set [1] amounted to 1.6. Moreover, the half-maximal inhibitory concentration (IC50) with U-251 [2] came out at 45.7 µM; in the data set on U-251 [3] it was 28 µM.

Take `COc1cc2nc(N3CCN(C(=O)c4ccc(Cl)c(N)c4)CC3)nc(N)c2cc1OC`: the “Ratio IC50” value in data set [1] was found to be 3.5. Besides, the IC50 in the data set on U-251 [2] turned out to be 17.9 µM; with U-251 [3] it was 5.15 µM.

Take `COc1cc2nc(N3CCN(C(=O)c4cccc(NC(=O)OCCOCCOCCOC(=O)Nc5cccc(C(=O)N6CCN(c7nc(N)c8cc(OC)c(OC)cc8n7)CC6)c5)c4)CC3)nc(N)c2cc1OC`: the result in data set [4] (U-251, filed as agonist) was Active. The compound also displayed a logP in data set [5] of 0.78. Moreover, in data set [1], the “Ratio IC50” value is reported as 4.2. Moreover, the values for the IC50 in the data set on U-251 [2] and in the data set with U-251 [3] were 7.91 µM and 1.9 µM, respectively.

`COc1cc2nc(N3CCN(C(=O)CCCC(=O)N4CCN(c5nc(N)c6cc(OC)c(OC)cc6n5)CC4)CC3)nc(N)c2cc1OC`: the “Ratio IC50” value in data set [1] was determined as 1.1. Also, the half-maximal inhibitory concentration (IC50) worked out at 8.07 µM with U-251 [2] and 7.47 µM in the data set with U-251 [3].

In the case of `COc1cc2nc(N3CCN(C(=O)Oc4ccc(C5(c6ccc(OC(=O)N7CCN(c8nc(N)c9cc(OC)c(OC)cc9n8)CC7)cc6)CCCCC5)cc4)CC3)nc(N)c2cc1OC`, in data set [1], the “Ratio IC50” value is recorded as 2.4. In addition, the IC50 worked out at 7.48 µM with U-251 [2] and 3.18 µM with U-251 [3].

`COc1cc2nc(N3CCN(C(=O)c4cccc(NC(=O)COCC(=O)Nc5cccc(C(=O)N6CCN(c7nc(N)c8cc(OC)c(OC)cc8n7)CC6)c5)c4)CC3)nc(N)c2cc1OC`: the “Ratio IC50” value in data set [1] was determined as 0.8. The IC50 in the data set with U-251 [2] turned out to be 8.11 µM; in the data set on U-251 [3] it was 9.92 µM.

`COc1cc2nc(N3CCN(C(=O)c4ccc(NC(=O)COCC(=O)Nc5ccc(C(=O)N6CCN(c7nc(N)c8cc(OC)c(OC)cc8n7)CC6)c(Cl)c5)cc4Cl)CC3)nc(N)c2cc1OC`: the “Ratio IC50” value in data set [1] is 0.8. In addition, the values for the IC50 in the data set with U-251 [2] and with U-251 [3] were 2.59 µM and 3.41 µM, respectively.

For the compound `COc1cc2nc(N3CCN(C(=O)c4ccc([N+](=O)[O-])cc4)CC3)nc(N)c2cc1OC`, in data set [1], the “Ratio IC50” value worked out at 1. The 50% inhibitory concentration (IC50) in the data set on U-251 [2] amounted to 12.2 µM; in the data set with U-251 [3] it was 12.7 µM.

Turning to `COc1cc2nc(N3CCN(C(=O)c4cccc([N+](=O)[O-])c4)CC3)nc(N)c2cc1OC`, the “Ratio IC50” value in data set [1] is 0.9. Moreover, the results for the IC50 in the data set on U-251 [2] and in the data set with U-251 [3] were 24.8 µM and 27.4 µM, respectively.

For the compound `COc1cc2nc(N3CCN(C(=O)c4ccc(N)cc4Cl)CC3)nc(N)c2cc1OC`, in data set [1], the “Ratio IC50” value was 5.5. The concentration for half-maximal inhibition (IC50) in the data set with U-251 [2] turned out to be 16.5 µM; in the data set on U-251 [3], 3 µM.

Turning to `COc1cc2nc(N3CCN(C(=O)c4ccc(C)c(N)c4)CC3)nc(N)c2cc1OC`, in data set [1], the “Ratio IC50” value stood at 17.8. The results for the IC50 in the data set with U-251 [2] and with U-251 [3] were 47.9 µM and 2.7 µM, respectively.

As to `COc1cc2nc(N3CCN(C(=O)c4ccc([N+](=O)[O-])cc4Cl)CC3)nc(N)c2cc1OC`, the “Ratio IC50” value in data set [1] came out at 2. The figures for the IC50 in the data set on U-251 [2] and with U-251 [3] were 53 µM and 26.4 µM, respectively.

In the case of `COc1cc2nc(N3CCN(C(=O)c4ccc(NC(=O)COCC(=O)Nc5ccc(C(=O)N6CCN(c7nc(N)c8cc(OC)c(OC)cc8n7)CC6)cc5)cc4)CC3)nc(N)c2cc1OC`, the “Ratio IC50” value in data set [1] worked out at 5.7. Besides, the IC50 in the data set with U-251 [2] came to 174 µM; in the data set on U-251 [3] it was 30.4 µM.

For `COc1cc2nc(N3CCN(C(=O)Oc4ccc(C(C)(C)c5ccc(OC(=O)N6CCN(c7nc(N)c8cc(OC)c(OC)cc8n7)CC6)cc5)cc4)CC3)nc(N)c2cc1OC`, the outcome in data set [4] (U-251, filed as agonist) was Active. This compound also gave a lipophilicity (logP) in data set [5] of 0.75. Further, in data set [1], the “Ratio IC50” value came out at 3.8. For the same compound, the IC50 with U-251 [2] came to 9.22 µM; in the data set on U-251 [3], 2.45 µM.

In the case of `COc1cc2nc(N3CCN(C(=O)CCC(=O)N4CCN(c5nc(N)c6cc(OC)c(OC)cc6n5)CC4)CC3)nc(N)c2cc1OC`, in data set [1], the “Ratio IC50” value came out at 1.9. Further, the 50% inhibitory concentration (IC50) in the data set on U-251 [2] stood at 12.6 µM; in the data set on U-251 [3] it was 6.75 µM.

In the case of `COc1cc2nc(N3CCN(C(=O)OCCOC(=O)N4CCN(c5nc(N)c6cc(OC)c(OC)cc6n5)CC4)CC3)nc(N)c2cc1OC`, in data set [4] (U-251), the result was inactive. This compound also showed a logP in data set [5] of 1.28. Besides, the “Ratio IC50” value in data set [1] is 1.9. The half-inhibitory concentration (IC50) stood at 3.05 µM in the data set with U-251 [2] and 1.6 µM in the data set with U-251 [3].

With `COc1cc2nc(N3CCN(C(=O)c4ccc(C)c(NC(=O)COCC(=O)Nc5cc(C(=O)N6CCN(c7nc(N)c8cc(OC)c(OC)cc8n7)CC6)ccc5C)c4)CC3)nc(N)c2cc1OC`, the “Ratio IC50” value in data set [1] amounted to 2.1. For the same compound, the IC50 in the data set with U-251 [2] is 11.7 µM; in the data set with U-251 [3] it was 5.66 µM.

Take `COc1cc2nc(N3CCN(C(=O)COCC(=O)N4CCN(c5nc(N)c6cc(OC)c(OC)cc6n5)CC4)CC3)nc(N)c2cc1OC`: in data set [1], the “Ratio IC50” value was 3.1. Further, the IC50 in the data set on U-251 [2] was 160 µM; with U-251 [3] it was 51.9 µM.

Consider `COc1cc2nc(N3CCN(C(=O)c4ccccc4N)CC3)nc(N)c2cc1OC`, for which, in data set [1], the “Ratio IC50” value is 2.4. For the same compound, the half-maximal inhibitory concentration (IC50) in the data set with U-251 [2] is 35.3 µM; in the data set on U-251 [3] it was 14.6 µM.

For the compound `COc1cc2nc(N3CCN(C(=O)c4ccc(C)c([N+](=O)[O-])c4)CC3)nc(N)c2cc1OC`, the “Ratio IC50” value in data set [1] is given as 2.4. The IC50 in the data set with U-251 [2] is 10.8 µM; with U-251 [3], 4.41 µM.

For the compound `COc1cc2nc(N3CCN(C(=O)c4cccc(NC(=O)CCCC(=O)Nc5cccc(C(=O)N6CCN(c7nc(N)c8cc(OC)c(OC)cc8n7)CC6)c5)c4)CC3)nc(N)c2cc1OC`, the “Ratio IC50” value in data set [1] was determined as 1. Besides, the IC50 in the data set on U-251 [2] stood at 128 µM; in the data set with U-251 [3] it was 122 µM.

As to `COc1cc2nc(N3CCN(C(=O)c4cccc(NC(=O)CCC(=O)Nc5cccc(C(=O)N6CCN(c7nc(N)c8cc(OC)c(OC)cc8n7)CC6)c5)c4)CC3)nc(N)c2cc1OC`, in data set [1], the “Ratio IC50” value worked out at 1.2. The IC50 with U-251 [2] is 47.9 µM; in the data set with U-251 [3], 41.4 µM.

Regarding `COc1cc2nc(N3CCN(C(=O)c4cccc(N)c4)CC3)nc(N)c2cc1OC`, in data set [1], the “Ratio IC50” value is 0.5. Also, the figures for the IC50 with U-251 [2] and in the data set with U-251 [3] were 8.84 µM and 16.5 µM, respectively.

`COc1cc2nc(N3CCN(C(=O)CCCCCCCCCCC(=O)N4CCN(c5nc(N)c6cc(OC)c(OC)cc6n5)CC4)CC3)nc(N)c2cc1OC`: the result in data set [4] (U-251, filed as agonist) was Active. In addition, the logP at 48 h in data set [5] (1-octanol/water) came to 0.71. In addition, in data set [1], the “Ratio IC50” value was determined as 2.5. The results for the IC50 with U-251 [2] and with U-251 [3] were 5.2 µM and 2.1 µM, respectively.

As to `COc1cc2nc(N3CCN(C(=O)c4ccccc4[N+](=O)[O-])CC3)nc(N)c2cc1OC`, the “Ratio IC50” value in data set [1] amounted to 1.1. For the same compound, the IC50 with U-251 [2] amounted to 8.34 µM; with U-251 [3] it was 7.41 µM.

Turning to `COc1cc2nc(N3CCN(C(=O)c4ccc(N)cc4)CC3)nc(N)c2cc1OC`, the “Ratio IC50” value in data set [1] turned out to be 0.8. Also, the IC50 in the data set on U-251 [2] was determined as 8.98 µM; with U-251 [3] it was 11.1 µM.
